Screening results deposited in PubChem by several laboratories.
Only some compounds are listed: those with a hit (about 1.6% of all), similar ones and a draw of the others.
HKDC1 inh: inhibitors of human hexokinase HKDC1; recombinant HKDC1, G6PDH/diaphorase resazurin coupled fluorescence; Q2TB90; 340,000 tested, 0.16% active; inhibition, % at 20 µM; AID 493160;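 active = inhibition above about 35% when tested at 20 µM, limit read from the data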;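 note: plate controls were DMSO wells with enzyme for no effect and DMSO wells lacking enzyme for full effect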
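Material – in-house recombinant HK5 (HKDC1) enzyme · Quantity – HKDC1 at 5 µg/mL · Buffer or medium – pH 8.0 Tris buffer with 10 mM MgCl2 · Reagent – glucose with 1 mM ATP · Dosing – single 20 µM dose · Times – reaction time 90 min, room temperature, protected from light · Technique – resorufin fluorescence at 613 nm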
GSTO1 counter: blocks human GSTO1 in RBBP9 counter-screen; recombinant GSTO1, activity-based probe fluorescence polarization; inhibition, % at 5.96 µM; 300,000 tested, 1.1% active; AID 1974;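 active = inhibition above the campaign mean inhibition plus 3 SD, cut at about 35% in these data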;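 note: 0% = GSTO1-1 with DMSO and 100% = wells lacking GSTO1-1 enzyme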
Target sequence (P78417 whole entry, looked up): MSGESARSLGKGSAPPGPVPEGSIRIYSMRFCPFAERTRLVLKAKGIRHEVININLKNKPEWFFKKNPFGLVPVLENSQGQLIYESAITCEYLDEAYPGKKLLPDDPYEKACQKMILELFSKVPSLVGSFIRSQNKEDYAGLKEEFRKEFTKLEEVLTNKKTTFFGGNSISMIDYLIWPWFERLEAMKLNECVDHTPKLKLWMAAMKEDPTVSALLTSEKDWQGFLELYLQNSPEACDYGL
PAD4 FP inh: blocks human protein arginine deiminase 4; inhibition, % at 6.36 µM; AID 485272; 330,000 tested, 0.41% active; recombinant PAD4, RCA probe fluorescence polarization;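 active = percent inhibition above a cutoff equal to the mean of all tested compounds plus 3 SD, cut at about 15% in these data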;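 note: 0% = PAD4 with RCA probe and DMSO and 100% = probe without PAD4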
CTSL1 counter: counter-screen for PFM18AAP inhibitors: inhibitors of F. hepatica cathepsin L1; AID 1906; inhibition, % at 5.96 µM; recombinant F. hepatica cathepsin L1, Z-Leu-Arg-MCA fluorescence; 300,000 tested, 0.49% active;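 active = inhibition above the mean of all tested compounds plus 3 SD, set per screening campaign, cut at about 17% in these data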;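 note: 0% = plate median of test compound wells and 100% = 1 µM Z-Phe-Ala-diazomethylketone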
UCH37 inh: inhibitors of human deubiquitinating enzyme UCH37. AID 588478. 330,000 tested, 0.33% active. Q9Y5K5. purified proteasome/UCH37, Ub-AMC cleavage fluorescence. inhibition, % (no concentration beside the values);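 active = mean inhibition over replicate wells above about 20%, limit read from the data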;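 note: 0% = compound-free wells with enzyme and 100% = wells lacking proteasome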
Target sequence (Q9Y5K5 whole entry, looked up): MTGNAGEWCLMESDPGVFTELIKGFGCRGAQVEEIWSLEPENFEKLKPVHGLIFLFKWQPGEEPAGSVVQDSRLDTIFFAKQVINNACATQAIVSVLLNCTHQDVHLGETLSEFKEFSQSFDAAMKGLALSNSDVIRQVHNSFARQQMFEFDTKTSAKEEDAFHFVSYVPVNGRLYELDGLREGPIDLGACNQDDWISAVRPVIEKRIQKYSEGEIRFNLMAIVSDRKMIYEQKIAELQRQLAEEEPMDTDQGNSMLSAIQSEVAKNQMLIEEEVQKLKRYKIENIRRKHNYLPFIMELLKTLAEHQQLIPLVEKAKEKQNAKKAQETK
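Material: Human UCH37 enzyme supplied as purified proteasome complex | Schedule: 30 min compound-proteasome preincubation then 25 min substrate reaction, room temperature | Detection: AMC fluorescence from Ub-AMC cleavage, excitation 355 nm, emission 460 nm | Benchmarks: Wells without proteasome as full block, compound-free enzyme plus substrate as uninhibited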
TDP2 inh: blocks human TDP2 phosphodiesterase activity | 370,000 tested, 0.34% active | inhibition, % at 12.8 µM | recombinant TDP2, T5PNP hydrolysis, p-nitrophenol absorbance 415 nm;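 active = inhibition above the mean of all tested compounds plus 3 SD, set per campaign, cut at about 25% in these data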;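 note: 0% = DMSO with enzyme and 100% = buffer with substrate but no TDP2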
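Material: recombinant human TDP2; quantity: TDP2 enzyme at 120 nM final; medium: Tris-HCl pH 7.5 with MgCl2; compound: single concentration, 12.8 µM nominal, with 1% DMSO; incubation: 2 h enzyme incubation at 37 °C; signal: epi absorbance; measure: percent inhibition; benchmarks: high control without enzyme, low control DMSO plus TDP2; repeats: singlicate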
PAD4 confirm: PAD4 (human) inhibition, confirmed; shares compounds with PAD4 FP inh; 1,200 tested, 28% active; AID 488796; recombinant PAD4, RCA probe fluorescence polarization; inhibition, % at 6.36 µM;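 active = mean inhibition across replicates above the hit cutoff set by the earlier primary screen, cut at about 15% in these data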;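 note: inhibitors block active-site labeling by the probe so polarization falls; 0% = PAD4 with probe and DMSO and 100% = probe without PAD4 enzyme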
HKDC1 act conf2: HKDC1 (human) activation, single-dose confirmed. 740 tested, 14% active. inhibition, % at 20 µM. shares compounds with HKDC1 inh. recombinant HKDC1, G6PDH/diaphorase resazurin fluorescence; active compounds read low;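 active = inhibition at or below a set negative limit, negative inhibition meaning the enzyme was activated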
UCH37 confirm: UCH37 Ub-AMC cleavage inhibition, confirmed. shares compounds with UCH37 inh. Proteasome-bound UCH37, Ub-AMC cleavage fluorescence. inhibition, % at 20 µM. 480 tested, 27% active. AID 624100;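 active = average inhibition over replicates above about 50%, so the earlier screening hit is confirmed, limit read from the data; inactive = the rest, counted as false positives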;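 note: based on cleavage rate fitted by regression over a 30 min kinetic read; 0% = proteasome plus Ub-AMC and 100% = Ub-AMC without proteasome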
Numbers without * were called inactive; i = inactive; / = no result given.

SMILES	HKDC1 inh	GSTO1 counter	PAD4 FP inh	CTSL1 counter	UCH37 inh	TDP2 inh	HKDC1 act conf2	others
Cc1ccc(OP2(=O)Nc3cc(C)c(C)cc3S2)cc1 (configuration not stated)	-40.7	/	/	/	4.0	4.4	-22.8
c1ccc(Cn2nnnc2C2CN=C(c3ccccc3)c3ccccc3N2)cc1 (configuration not stated)	/	/	/	/	/	5.0	/
CCOC(=O)CC[C@@H]1CC[C@]2(CCCN(Cc3ccccn3)C2)O1	/	/	/	/	/	6.1	/
O=c1cc(C(F)(F)F)c2cc3c4c(c2o1)CCCN4CCC3	-2.7	13.7	35.1*	2.5	-9.0	-1.8	/	PAD4 confirm=38.4*
Cc1cc(O)c2c(c1)C(=O)[C@@]13C(=C2O)C(=O)[C@H]2C(O)[C@@H]1[C@H]1C(O)[C@@H]3C(=O)C3=C(O)c4c(O)cc(C)cc4C(=O)[C@@]312 (some centres not stated)	/	/	/	/	/	-2.1	/
COc1cc2c(cc1OC)-c1c(OC)c(OC)c(OC)c3ccnc(c13)C2=O	49.5*	2.1	-0.5	1.4	1.1	/	57.5
CC(c1ccccc1)n1cc(C(=O)NC2CCCC2)nn1 (configuration not stated)	/	/	/	/	/	6.4	/
N#CC1(c2ccccc2)CCN(C2CC(=O)N(c3ccc(F)cc3)C2=O)CC1 (configuration not stated)	-5.6	3.5	17.6*	0.0	-0.7	8.5	/	PAD4 confirm=2.7
C=CCn1c(O)c(C=Nc2ccc(N(CC)CC)cc2)c(=O)[nH]c1=O	1.4	28.1	28.2*	6.0	-26.5	15.1	/	PAD4 confirm=5.0
Cc1ccccc1NC(=O)Cc1nc(COC(=O)Cc2ccccc2)cs1	-2.6	/	46.5*	/	/	7.2	/	PAD4 confirm=-7.8
CC1Oc2ccccc2N(CC(=O)N2CCCC2)C1=O (configuration not stated)	-4.3	11.0	-1.6	9.6	0.8	12.3	/
CCOc1ccc(-n2c(O)c(C=Nc3ccc(N4CCOCC4)cc3)c(=O)[nH]c2=O)cc1	7.9	-2.1	-6.8	-0.3	44.6*	-12.9	/	UCH37 confirm=12.4
COc1cc(CC2(CCc3ccncc3)C(=O)NC(=O)NC2=O)cc(OC)c1OC	-8.5	8.0	-1.1	-0.6	3.7	5.5	/
Cc1ccc(C(=O)N/C(=C\c2ccc(C(C)C)cc2)C(=O)NCCCN2CCOCC2)cc1	-6.9	2.6	0.0	6.8	3.0	-0.1	/
CC(=O)N1c2ccccc2C(c2ccccc2)=NCC1C(=O)NC1CCCCC1 (configuration not stated)	/	/	/	/	/	2.6	/
COC(=O)[C@@]1(O)c2c(oc3cccc(O)c3c2=O)C=C[C@H]1O	/	/	/	/	/	-0.2	/
COC(=O)[C@@H]1[C@@H](C(=O)OC)C2(c3ccccc3-c3ccccc32)N(c2ccc(Cl)cc2)N1C#N	62.2*	-5.4	0.7	-0.9	3.4	0.0	43.1
Cc1cc(/C=C2\C(=O)NC(=O)N(c3ccccc3F)C2=O)c(C)n1-c1cc(C(=O)O)cc(C(=O)O)c1	2.3	13.5	-2.3	-2.1	/	2.2	/
Nc1cnn(-c2ccccc2)c(=O)c1Cl	44.7*	0.9	-0.3	-0.7	1.4	6.5	-21.9
O=C1C2CC=CCC2C(=O)N1SC(Cl)(Cl)Cl (configuration not stated)	/	/	/	/	/	-2.0	/
O=C1NC(=O)C(Nc2ccccc2)C(=O)N1	-7.1	/	/	/	63.9*	4.4	/	UCH37 confirm=-3.6
Cc1cccc(N2C(=O)NC(=O)/C(=C\c3ccc4c(c3)CCCN4Cc3ccccc3)C2=O)c1	44.9*	8.9	-7.0	1.1	7.4	-1.3	45.2
O=CC(Br)P(=O)(N1CCOCC1)N1CCOCC1 (configuration not stated)	-5.3	1.6	1.4	-1.3	-0.1	-3.6	/
COC(=O)C[C@]1(C(=O)OC)CN(C#N)N(c2ccc(Cl)cc2)C12c1ccccc1-c1ccccc12	86.9*	1.0	6.0	-1.1	5.7	-1.4	62.4
CC1=NN(c2ccccc2)C(=O)C1/C=C1\C(=O)NC(=O)N(c2cc(C)cc(C)c2)C1=O (configuration not stated)	-2.1	36.1*	25.6*	0.9	-0.2	19.7	/	PAD4 confirm=3.0
SMILES	HKDC1 inh	GSTO1 counter	PAD4 FP inh	CTSL1 counter	UCH37 inh	TDP2 inh	HKDC1 act conf2	others
Cc1[nH]n(-c2ccccc2)c(=O)c1C(c1ccc([N+](=O)[O-])cc1)c1c(C)[nH]n(-c2ccccc2)c1=O	-2.1	59.2*	65.5*	-4.8	12.7	/	/	PAD4 confirm=-18.0
CCCCn1c(O)c(C(CC)=NCCCn2ccnc2)c(=O)[nH]c1=O	-5.7	10.3	0.8	2.6	3.0	3.0	/
CCCCCc1nc2c(c(=O)c3ccccc3n2C)c(=O)n1C1CCCCCC1	30.7	-5.4	-6.7	3.9	5.1	-2.9	17.4
Cc1ccc(-c2nc3ccc(C)cn3c2CC(=O)N(C)C)cc1	-1.8	7.8	16.9*	-2.5	-13.7	7.6	/	PAD4 confirm=9.9
COc1ccc(Cc2cn(C)c(N)n2)cc1	/	/	/	/	/	-0.3	/
CC(C)(C)c1ccc(C(=O)OCC(=O)N2CCC(c3ccccc3)=N2)cc1	-1.0	/	-0.8	/	2.1	-6.9	/
O=C1NC(=O)N(c2ccccc2)C(=O)/C1=C\c1ccc([N+](=O)[O-])s1	1.7	34.6	-6.1	-0.9	14.4	-4.7	/
N#CC1(c2ccccc2)CCN(C2CC(=O)N(c3ccc4c(c3)OCO4)C2=O)CC1 (configuration not stated)	-23.9	-4.8	-4.0	0.1	0.2	-4.8	/
COc1ccccc1CN1CCN(C(=O)COc2cccc(C)c2)CC1	-5.5	2.4	-0.4	-0.4	3.2	-9.3	/
CCOC(=O)c1c(-n2c(C)cc(C=C3C(=O)NC(=O)NC3=O)c2C)sc2c1CCCC2	41.4*	-9.2	-11.3	4.7	-63.8	10.6	30.1
COc1ccc(C[C@@H]2c3cc(O)c(OC)cc3CCN2C)cc1O	-3.9	0.2	4.0	4.4	/	14.1	/
CCOC(=O)c1c(N)n(CCN2CCCCC2)c2nc3ccccc3nc12	7.6	6.9	1.7	2.0	i	4.7	/
Cc1ccc(N2C(=O)NC(=O)/C(=C/c3ccoc3)C2=O)cc1	39.2*	/	/	/	4.7	12.8	-3.1
Cc1cccc(N2C(=O)NC(=O)/C(=C\c3cc(C)n(-c4sc5c(c4C#N)CCCC5)c3C)C2=O)c1C	72.4*	4.7	-6.0	-0.1	6.7	1.6	54.9
